# In ChEMBL document CHEMBL1146597, “Synthesis, in vitro affinity, and efficacy of a bis 8-ethynyl-4H-imidazo[1,5a]- [1,4]benzodiazepine analogue, the first bivalent alpha5 subtype selective BzR/GABA(A) antagonist” (J Med Chem, 2003):
# How the values were obtained:
# [1] = biological target: GABA A receptor alpha-4/beta-3/gamma-2 (Homo sapiens, UniProt P18507+P28472+P48169); assay: In vitro binding affinity for human GABA-A receptor alpha-4-beta-3-gamma-2 subunits expressed in L(tk-) cell membranes
# Outline: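 Radioligand displacement on Ltk cell membranes expressing human α4β3γ2 receptors, with 8 nM [3H]Ro15-4513 as radioligand. Ki is the mean of two determinations that differed by less than 10%.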
# [2] = In vitro binding affinity for human GABA-A receptor alpha-3-beta-3-gamma-2 subunits expressed in L(tk-) cell membranes
# Outline: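 Radioligand displacement on Ltk cell membranes expressing human α3β3γ2 receptors, with 1.8 nM [3H]Ro15-1788 as radioligand. Ki is the mean of two determinations that differed by less than 10%.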
# [3] = biological target: T1, GABA-A receptor; alpha-1/beta-3/gamma-2 (Homo sapiens, UniProt P14867+P18507+P28472); assay: In vitro binding affinity for human GABA-A receptor alpha-1-beta-3-gamma-2 subunits expressed in L(tk-) cell membranes
# T1 sequence (P14867 whole entry): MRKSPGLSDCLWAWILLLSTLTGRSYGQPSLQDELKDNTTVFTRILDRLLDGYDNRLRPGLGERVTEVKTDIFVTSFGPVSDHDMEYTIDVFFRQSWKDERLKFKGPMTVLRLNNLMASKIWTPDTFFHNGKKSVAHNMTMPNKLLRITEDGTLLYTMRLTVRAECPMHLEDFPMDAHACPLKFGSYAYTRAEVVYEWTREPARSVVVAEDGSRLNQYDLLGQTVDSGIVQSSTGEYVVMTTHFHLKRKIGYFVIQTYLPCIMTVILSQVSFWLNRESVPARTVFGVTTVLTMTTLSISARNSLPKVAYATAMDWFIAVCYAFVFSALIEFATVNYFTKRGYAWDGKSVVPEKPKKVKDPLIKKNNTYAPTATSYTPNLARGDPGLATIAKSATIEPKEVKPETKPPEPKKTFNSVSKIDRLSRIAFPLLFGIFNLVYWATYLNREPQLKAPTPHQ
# T1 sequence (P18507 whole entry): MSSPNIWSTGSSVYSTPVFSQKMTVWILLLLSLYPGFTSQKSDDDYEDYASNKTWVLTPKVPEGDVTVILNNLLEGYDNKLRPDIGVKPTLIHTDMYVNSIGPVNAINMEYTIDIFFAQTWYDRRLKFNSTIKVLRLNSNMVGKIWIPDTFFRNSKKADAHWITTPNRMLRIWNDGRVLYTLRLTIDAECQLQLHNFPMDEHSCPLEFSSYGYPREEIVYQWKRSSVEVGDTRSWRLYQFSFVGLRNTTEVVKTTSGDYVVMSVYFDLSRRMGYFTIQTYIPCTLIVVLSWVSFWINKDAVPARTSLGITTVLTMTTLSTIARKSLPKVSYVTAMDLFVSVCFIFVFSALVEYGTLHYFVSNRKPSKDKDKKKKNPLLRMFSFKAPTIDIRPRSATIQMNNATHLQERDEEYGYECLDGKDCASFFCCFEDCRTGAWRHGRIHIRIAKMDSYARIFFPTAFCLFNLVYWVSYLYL
# T1 sequence (P28472 whole entry): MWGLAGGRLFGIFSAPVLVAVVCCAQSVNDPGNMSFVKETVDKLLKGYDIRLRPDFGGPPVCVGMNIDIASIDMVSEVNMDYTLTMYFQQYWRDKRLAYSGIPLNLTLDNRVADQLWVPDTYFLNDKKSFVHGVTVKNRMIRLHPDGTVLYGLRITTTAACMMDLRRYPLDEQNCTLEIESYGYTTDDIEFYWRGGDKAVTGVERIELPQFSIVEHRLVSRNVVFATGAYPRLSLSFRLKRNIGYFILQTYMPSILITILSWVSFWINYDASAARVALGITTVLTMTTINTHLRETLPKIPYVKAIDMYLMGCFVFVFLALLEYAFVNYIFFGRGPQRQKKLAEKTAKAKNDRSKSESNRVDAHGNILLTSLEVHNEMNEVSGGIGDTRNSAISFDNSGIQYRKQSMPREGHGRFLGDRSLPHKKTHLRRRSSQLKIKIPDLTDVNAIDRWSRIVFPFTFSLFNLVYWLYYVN
# Outline: (§1)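 Radioligand displacement on membranes of […] cells expressing human αβ3γ2 receptors, using 1.8 nM [³H]Ro15-1788. Ki taken as the mean of two determinations that differed by less than 10%.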
# [4] = biological target: GABA-A receptor; alpha-6/beta-3/gamma-2 (Homo sapiens, UniProt P18507+P28472+Q16445); assay: In vitro binding affinity for human GABA-A receptor alpha-6-beta-3-gamma-2 subunits expressed in L(tk-) cell membranes
# [5] = biological target: T2, GABA-A receptor; alpha-5/beta-3/gamma-2 (Homo sapiens, UniProt P18507+P28472+P31644); assay: In vitro binding affinity for human GABA-A receptor alpha-5-beta-3-gamma-2 subunits expressed in L(tk-) cell membranes; outline: as §1
# T2 sequence (P18507 whole entry): T1 sequence (P18507 whole entry)
# T2 sequence (P28472 whole entry): T1 sequence (P28472 whole entry)
# T2 sequence (P31644 whole entry): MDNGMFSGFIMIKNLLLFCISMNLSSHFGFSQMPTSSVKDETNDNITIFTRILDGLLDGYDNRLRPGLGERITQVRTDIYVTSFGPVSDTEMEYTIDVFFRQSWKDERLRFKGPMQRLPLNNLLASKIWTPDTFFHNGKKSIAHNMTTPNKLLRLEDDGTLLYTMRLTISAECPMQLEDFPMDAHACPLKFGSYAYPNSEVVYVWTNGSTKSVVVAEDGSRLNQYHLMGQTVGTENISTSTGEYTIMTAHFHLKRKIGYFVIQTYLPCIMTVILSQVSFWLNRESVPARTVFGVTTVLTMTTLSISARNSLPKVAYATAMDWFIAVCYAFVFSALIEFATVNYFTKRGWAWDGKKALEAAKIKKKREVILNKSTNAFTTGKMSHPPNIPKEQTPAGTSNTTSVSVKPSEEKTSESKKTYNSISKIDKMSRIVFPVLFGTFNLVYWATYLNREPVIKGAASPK
# [6] = biological target: T3, GABA-A receptor; alpha-2/beta-3/gamma-2 (Homo sapiens, UniProt P18507+P28472+P47869); assay: In vitro binding affinity for human GABA-A receptor alpha-2-beta-3-gamma-2 subunits expressed in L(tk-) cell membranes; outline: as §1
# T3 sequence (P18507 whole entry): T1 sequence (P18507 whole entry)
# T3 sequence (P28472 whole entry): T1 sequence (P28472 whole entry)
# T3 sequence (P47869 whole entry): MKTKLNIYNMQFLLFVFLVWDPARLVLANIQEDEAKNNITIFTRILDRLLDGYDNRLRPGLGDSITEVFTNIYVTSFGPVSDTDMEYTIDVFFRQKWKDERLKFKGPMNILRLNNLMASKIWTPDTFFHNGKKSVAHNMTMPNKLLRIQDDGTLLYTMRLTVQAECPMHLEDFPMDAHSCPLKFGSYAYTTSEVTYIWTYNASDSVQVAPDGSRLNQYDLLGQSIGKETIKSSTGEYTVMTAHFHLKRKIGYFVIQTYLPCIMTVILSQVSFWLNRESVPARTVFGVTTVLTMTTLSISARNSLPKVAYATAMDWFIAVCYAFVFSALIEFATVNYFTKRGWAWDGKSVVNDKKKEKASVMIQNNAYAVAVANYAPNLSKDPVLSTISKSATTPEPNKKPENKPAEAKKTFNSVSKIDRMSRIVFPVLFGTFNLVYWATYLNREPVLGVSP
# Sequence of GABA A receptor alpha-4/beta-3/gamma-2 (P48169 whole entry, one chain of several): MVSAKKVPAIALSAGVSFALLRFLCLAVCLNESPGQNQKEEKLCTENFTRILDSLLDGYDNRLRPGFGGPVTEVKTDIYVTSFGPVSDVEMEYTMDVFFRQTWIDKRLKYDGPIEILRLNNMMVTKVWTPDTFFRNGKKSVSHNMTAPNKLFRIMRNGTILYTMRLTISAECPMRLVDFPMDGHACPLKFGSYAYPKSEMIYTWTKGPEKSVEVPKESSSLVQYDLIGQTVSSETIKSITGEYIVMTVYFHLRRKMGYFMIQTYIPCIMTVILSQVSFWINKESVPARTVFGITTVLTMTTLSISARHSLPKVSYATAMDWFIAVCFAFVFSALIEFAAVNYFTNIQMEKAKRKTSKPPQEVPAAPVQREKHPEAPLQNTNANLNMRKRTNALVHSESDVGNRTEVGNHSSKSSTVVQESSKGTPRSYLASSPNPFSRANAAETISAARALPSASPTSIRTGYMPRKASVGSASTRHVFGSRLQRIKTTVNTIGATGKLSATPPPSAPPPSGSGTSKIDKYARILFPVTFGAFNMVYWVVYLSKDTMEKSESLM
# Sequence of GABA-A receptor; alpha-6/beta-3/gamma-2 (Q16445 whole entry, one chain of several): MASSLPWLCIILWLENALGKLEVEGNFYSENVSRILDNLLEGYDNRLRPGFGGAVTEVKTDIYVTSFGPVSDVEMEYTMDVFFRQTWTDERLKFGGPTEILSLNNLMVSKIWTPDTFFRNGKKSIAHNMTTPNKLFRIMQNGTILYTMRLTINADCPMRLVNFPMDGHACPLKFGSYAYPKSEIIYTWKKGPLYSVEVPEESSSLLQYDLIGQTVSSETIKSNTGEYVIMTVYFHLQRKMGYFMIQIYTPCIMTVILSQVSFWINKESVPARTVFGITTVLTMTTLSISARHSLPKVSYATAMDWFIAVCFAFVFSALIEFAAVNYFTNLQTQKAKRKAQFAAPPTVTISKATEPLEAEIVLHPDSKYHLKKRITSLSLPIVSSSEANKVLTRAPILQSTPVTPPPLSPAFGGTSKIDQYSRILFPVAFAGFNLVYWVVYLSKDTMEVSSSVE
Ki [4] [nM],Ki [5] [nM],Ki [6] [nM],SMILES,Ki [1] [nM],Ki [2] [nM],Ki [3] [nM]
–,–,–,C#Cc1ccc2c(c1)C(=O)N(C)Cc1c(C(=O)OCC)ncn1-2,53,25.8,–
–,–,–,CN1Cc2c(C(=O)OC(C)(C)C)ncn2-c2ccc(C#C[Si](C)(C)C)cc2C1=O,7.8,255,–
> 2000,15,> 1000,C#Cc1ccc2c(c1)C(=O)N(C)Cc1c(C(=O)OCCCOC(=O)c3ncn4c3CN(C)C(=O)c3cc(C#C)ccc3-4)ncn1-2,1550,858,> 1000
–,–,–,CCOC(=O)c1ncn2c1[C@@H]1CCCN1C(=O)c1cc(OC)ccc1-2,–,24.5,–
–,–,–,C#Cc1ccc2c(c1)C(=O)N(C)Cc1c(C(=O)OC(C)(C)C)ncn1-2,–,18.7,–
–,–,–,CCOC(=O)c1ncn2c1CN(C)C(=O)c1cc(C#C[Si](C)(C)C)ccc1-2,–,198,–
–,–,–,CCOC(=O)c1ncn2c1CN(C)C(=O)c1cc(N=[N+]=[N-])ccc1-2 [Ro-154513],–,25,33
